Laboratory results reported in ChEMBL document CHEMBL4706770, “SD-91 as A Potent and Selective STAT3 Degrader Capable of Achieving Complete and Long-Lasting Tumor Regression” (ACS Med Chem Lett, 2021).
pKd: −log10 of the molar value. Activity calls are given as the source filed them. No cut-off for these calls is given here.

Columns and labels:
[1] = Toxicity in SCID mouse xenografted with human MOLM16 cells assessed as body weight loss at 25 to 50 mg/kg, iv for 65 days; assay type: organism-based; details: in vivo, 1560 h, dose 25-50 mg/kg, time 65 day
How it was run: (§1)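 SCID mice bearing MOLM-16 xenografts dosed intravenously at 25 or 50 mg/kg on a weekly schedule; vehicle 10% PEG400/90% PBS; body weight and tumor volume measured every 2 days; signs of toxicity monitored during and after treatment.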

[2] = Antitumor activity against human MOLM16 cells xenografted in SCID mouse assessed as tumor growth at 25 mg/kg, iv administered weekly measured after 2 weeks relative to control; assay type: functional
How it was run: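 SCID mice bearing MOLM-16 xenografts given compound iv once weekly at 25 or 50 mg/kg. Tumor volume and body weight measured every 2 days. Growth inhibition expressed against vehicle-treated controls.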

Mus musculus [3] = experiment: In vivo induction of STAT6 degradation in SCID mouse xenografted with human MOLM16 cells assessed as reduction in STAT6 in tumor tissue at 50 mg/kg, iv measured after 24 hrs by immunoblotting analysis; assay type: functional, organism-based
How it was run: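 SCID mice bearing MOLM-16 tumors given a single iv dose of 50 mg/kg or dosing vehicle. Tumor lysates immunoblotted for STAT3, STAT1 and STAT6 at time points from 1 h to at least 24 h.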

[4] = Toxicity in SCID mouse xenografted with human MOLM16 cells assessed as toxic effects at 25 to 50 mg/kg, iv for 65 days; assay type: organism-based; details: in vivo, 1560 h, dose 25-50 mg/kg, time 65 day; how it was run: as §1
Mus musculus [5] = experiment: In vivo induction of STAT3 degradation in SCID mouse xenografted with human MOLM16 cells assessed as reduction in total STAT3 level in tumor tissue at 50 mg/kg, iv measured after 24 hrs by immunoblotting analysis; assay type: functional, organism-based
How it was run: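 SCID mice bearing MOLM-16 or SU-DHL-1 xenografts given a single iv dose of 50 mg/kg or dosing vehicle. Tumor lysates immunoblotted for p-STAT3 Y705 and total STAT3 at time points up to 48 h (MOLM-16) and 24 h (SU-DHL-1).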

[6] = molecular target: Signal transducer and activator of transcription 2 (Homo sapiens, UniProt P52630); experiment: Binding affinity to human recombinant STAT2 assessed as dissociation constant incubated for 15 mins by biolayer interferometry
Signal transducer and activator of transcription 2, sequence (P52630 whole entry, the tested form may be a part): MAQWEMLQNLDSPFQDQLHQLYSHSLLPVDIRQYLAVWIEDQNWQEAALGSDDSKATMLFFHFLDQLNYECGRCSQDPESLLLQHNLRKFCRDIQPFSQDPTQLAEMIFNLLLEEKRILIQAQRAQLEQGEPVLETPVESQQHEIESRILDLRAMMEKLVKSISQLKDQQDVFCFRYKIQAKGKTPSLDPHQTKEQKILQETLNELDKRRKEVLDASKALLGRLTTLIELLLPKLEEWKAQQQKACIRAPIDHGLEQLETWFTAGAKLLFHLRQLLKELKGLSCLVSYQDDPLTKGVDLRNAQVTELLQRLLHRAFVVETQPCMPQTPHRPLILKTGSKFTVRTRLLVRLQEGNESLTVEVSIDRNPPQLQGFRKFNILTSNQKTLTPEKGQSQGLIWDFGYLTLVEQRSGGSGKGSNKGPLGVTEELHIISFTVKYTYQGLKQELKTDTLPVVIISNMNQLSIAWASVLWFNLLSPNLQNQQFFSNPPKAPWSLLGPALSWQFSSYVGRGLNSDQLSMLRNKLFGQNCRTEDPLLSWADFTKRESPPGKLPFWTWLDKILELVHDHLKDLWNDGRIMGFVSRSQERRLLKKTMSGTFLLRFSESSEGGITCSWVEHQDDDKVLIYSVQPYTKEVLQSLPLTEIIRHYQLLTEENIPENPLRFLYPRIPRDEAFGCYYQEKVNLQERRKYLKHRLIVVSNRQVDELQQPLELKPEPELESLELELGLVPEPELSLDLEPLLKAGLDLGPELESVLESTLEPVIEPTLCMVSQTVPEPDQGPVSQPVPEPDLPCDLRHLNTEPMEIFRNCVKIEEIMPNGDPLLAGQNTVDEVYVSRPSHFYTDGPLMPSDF
How it was run: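 Biolayer interferometry with recombinant human STAT1, STAT2, STAT3, STAT4, STAT5A, STAT5B or STAT6 proteins containing their SH2 domain. Compound run in 2× serial dilutions from 200 nM. Kd taken from steady-state fitting of equilibrium responses against concentration using a 1:1 binding model.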

[7] = molecular target: Protein cereblon/Signal transducer and activator of transcription 6 (Homo sapiens) (UniProt P42226+Q96SW2); experiment: Protac activity at CRBN/STAT6 in human MOLM16 cells assessed as STAT6 degradation at 0.25 to 100 uM incubated for 4 hrs by Western blot analysis; assay type: cell-based; details: dose 0.25-100 µM
Protein cereblon/Signal transducer and activator of transcription 6 (Homo sapiens), sequence (P42226 2-847 limits assumed): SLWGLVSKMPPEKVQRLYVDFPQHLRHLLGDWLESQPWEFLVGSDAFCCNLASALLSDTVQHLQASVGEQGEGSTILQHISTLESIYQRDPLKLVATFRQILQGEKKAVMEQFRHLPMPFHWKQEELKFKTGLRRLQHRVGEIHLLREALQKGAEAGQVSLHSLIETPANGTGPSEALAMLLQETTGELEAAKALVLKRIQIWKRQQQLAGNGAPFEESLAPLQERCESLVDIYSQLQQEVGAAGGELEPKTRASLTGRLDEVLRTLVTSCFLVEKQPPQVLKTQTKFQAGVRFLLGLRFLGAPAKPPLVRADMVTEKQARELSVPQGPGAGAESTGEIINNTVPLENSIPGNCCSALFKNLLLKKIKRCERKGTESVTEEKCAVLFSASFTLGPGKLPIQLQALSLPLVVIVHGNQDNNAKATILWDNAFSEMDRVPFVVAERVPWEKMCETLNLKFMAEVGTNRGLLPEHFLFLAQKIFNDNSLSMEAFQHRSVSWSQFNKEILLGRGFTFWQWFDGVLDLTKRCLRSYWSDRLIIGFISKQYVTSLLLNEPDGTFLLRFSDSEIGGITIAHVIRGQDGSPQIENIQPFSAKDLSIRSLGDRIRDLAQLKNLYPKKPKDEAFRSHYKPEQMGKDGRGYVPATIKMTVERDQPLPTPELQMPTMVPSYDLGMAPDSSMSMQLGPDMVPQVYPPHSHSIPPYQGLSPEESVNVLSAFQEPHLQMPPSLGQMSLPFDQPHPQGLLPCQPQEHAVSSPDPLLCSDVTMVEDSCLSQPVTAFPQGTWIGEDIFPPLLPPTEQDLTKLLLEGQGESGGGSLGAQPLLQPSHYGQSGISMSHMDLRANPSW
Protein cereblon/Signal transducer and activator of transcription 6 (Homo sapiens), sequence (Q96SW2 whole entry partner): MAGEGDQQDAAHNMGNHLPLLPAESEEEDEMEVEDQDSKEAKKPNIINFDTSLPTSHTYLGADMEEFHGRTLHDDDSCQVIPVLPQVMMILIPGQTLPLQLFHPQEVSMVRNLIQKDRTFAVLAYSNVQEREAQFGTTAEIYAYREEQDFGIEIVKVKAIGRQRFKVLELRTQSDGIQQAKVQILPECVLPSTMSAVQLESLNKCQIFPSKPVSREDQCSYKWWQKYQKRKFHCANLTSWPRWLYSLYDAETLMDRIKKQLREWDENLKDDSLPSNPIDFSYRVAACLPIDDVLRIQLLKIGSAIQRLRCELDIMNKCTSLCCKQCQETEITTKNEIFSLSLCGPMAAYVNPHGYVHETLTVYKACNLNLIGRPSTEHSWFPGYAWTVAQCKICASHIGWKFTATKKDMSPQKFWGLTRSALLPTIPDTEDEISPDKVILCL
How it was run: (§2)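 Cells treated 4 h with compounds across 25 nM to 100 μM; STAT proteins detected by Western blot with GAPDH as loading control; STAT3 DC50 estimated by densitometry of STAT3 relative to GAPDH. Applies to MOLM-16 for all STATs, and to SU-DHL-1 and SUP-M2 for STAT3.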

[8] = Stability of compound in buffer pH 8 assessed as conversion to (2-(((5S,8S,10aR)-8-(((S)-5-amino-1-(benzhydrylamino)-1,5-dioxopentan-2-yl)carbamoyl)-3-(8-(2-(2,6-dioxopiperidin-3-yl)-1-oxoisoindolin-4-yl)oct-7-ynoyl)-6-oxodecahydropyrrolo[1,2-a][1,5]diazocin-5-yl)carbamoyl)-1H-indole-5-carbonyl)phosphonic acid by measuring half life at 37 degC by LC/MS/MS analysis; assay type: physicochemical
How it was run: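 SD-36 incubated in pH 8 buffer at 37 °C; percentages of parent and hydrolysis products followed over time; half-life of conversion derived from the time course.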

[9] = (§3) Drug uptake in SCID mouse xenografted with human MOLM16 cells assessed as (2-(((5S,8S,10aR)-8-(((S)-5-amino-1-(benzhydrylamino)-1,5-dioxopentan-2-yl)carbamoyl)-3-(8-(2-(2,6-dioxopiperidin-3-yl)-1-oxoisoindolin-4-yl)oct-7-yno yl)-6-oxodecahydropyrrolo[1,2-a][1,5]diazocin-5-yl)carbamoyl)-1H-indole-5-carbonyl)phosphonic acid level in plasma at 50 mg/kg, iv measured after 1 hrs by LC-MS/MS; assay type: ADME, organism-based; details: in vivo
How it was run: (§4)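 SCID mice bearing MOLM-16 xenografts given a single iv dose of 50 mg/kg. Concentrations of parent and hydrolysis product measured in plasma (ng/mL) and tumor tissue (ng/g) at 1, 6 and 24 h.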

[10] = molecular target: T1, Protein cereblon/Signal transducer and activator of transcription 1-alpha/beta (Homo sapiens) (UniProt P42224+Q96SW2); experiment: Protac activity at CRBN/STAT1 in human MOLM16 cells assessed as STAT1 degradation at 0.25 to 100 uM incubated for 4 hrs by Western blot analysis; assay type: cell-based; details: dose 0.25-100 µM; how it was run: as §2
[11] = molecular target: Protein cereblon/Signal transducer and activator of transcription 5A (Homo sapiens) (UniProt P42229+Q96SW2); experiment: Protac activity at CRBN/STAT5 in human SUP-M2 cells assessed as STAT5 degradation at 0.25 to 100 uM incubated for 4 hrs by Western blot analysis; assay type: cell-based; details: SUPM2, dose 0.25-100 µM
Protein cereblon/Signal transducer and activator of transcription 5A (Homo sapiens), sequence (P42229 whole entry, looked up): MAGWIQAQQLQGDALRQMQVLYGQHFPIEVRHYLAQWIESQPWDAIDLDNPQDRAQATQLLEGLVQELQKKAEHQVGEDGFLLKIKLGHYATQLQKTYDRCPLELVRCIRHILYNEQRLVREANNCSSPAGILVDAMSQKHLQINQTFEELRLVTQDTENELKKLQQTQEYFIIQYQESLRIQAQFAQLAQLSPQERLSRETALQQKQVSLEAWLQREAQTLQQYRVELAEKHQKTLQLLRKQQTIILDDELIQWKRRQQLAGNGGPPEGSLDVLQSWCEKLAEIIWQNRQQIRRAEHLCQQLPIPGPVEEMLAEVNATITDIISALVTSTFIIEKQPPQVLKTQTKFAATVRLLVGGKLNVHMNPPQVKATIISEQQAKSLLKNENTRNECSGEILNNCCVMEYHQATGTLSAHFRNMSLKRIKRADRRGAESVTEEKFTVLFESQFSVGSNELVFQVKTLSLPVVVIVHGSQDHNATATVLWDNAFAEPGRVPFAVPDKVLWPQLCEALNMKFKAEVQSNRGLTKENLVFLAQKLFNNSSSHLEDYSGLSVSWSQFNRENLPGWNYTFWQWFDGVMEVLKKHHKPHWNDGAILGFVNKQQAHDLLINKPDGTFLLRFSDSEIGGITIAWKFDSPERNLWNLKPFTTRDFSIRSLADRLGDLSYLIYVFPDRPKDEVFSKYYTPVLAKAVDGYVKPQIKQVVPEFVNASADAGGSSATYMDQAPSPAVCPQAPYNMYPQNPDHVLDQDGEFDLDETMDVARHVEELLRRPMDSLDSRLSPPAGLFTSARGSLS
Protein cereblon/Signal transducer and activator of transcription 5A (Homo sapiens), sequence (Q96SW2 whole entry, looked up): as the sequence (Q96SW2 whole entry partner) above

[12] = Drug metabolism in complete cell culture medium assessed as (2-(((5S,8S,10aR)-8-(((S)-5-amino-1-(benzhydrylamino)-1,5-dioxopentan-2-yl)carbamoyl)-3-(8-(2-(2,6-dioxopiperidin-3-yl)-1-oxoisoindolin-4-yl)oct-7-ynoyl)-6-oxodecahydropyrrolo[1,2-a][1,5]diazocin-5-yl)carbamoyl)-1H-indole-5-carbonyl)phosphonic acid after 2 hrs
How it was run: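 Parent compound incubated in the cell culture medium used for the cellular assays, with or without cells, at 37 °C. Percentages of the hydrolysis product and the glutarimide ring-opened product measured at time points up to 96 h.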

[13] = molecular target: T2, Protein cereblon/Signal transducer and activator of transcription 4 (Homo sapiens) (UniProt Q96SW2+Q14765); experiment: Protac activity at CRBN/STAT4 in human SUP-M2 cells assessed as STAT4 degradation at 0.25 to 100 uM incubated for 4 hrs by Western blot analysis; assay type: cell-based; details: SUPM2, dose 0.25-100 µM
T2 sequence (Q14765 whole entry, looked up): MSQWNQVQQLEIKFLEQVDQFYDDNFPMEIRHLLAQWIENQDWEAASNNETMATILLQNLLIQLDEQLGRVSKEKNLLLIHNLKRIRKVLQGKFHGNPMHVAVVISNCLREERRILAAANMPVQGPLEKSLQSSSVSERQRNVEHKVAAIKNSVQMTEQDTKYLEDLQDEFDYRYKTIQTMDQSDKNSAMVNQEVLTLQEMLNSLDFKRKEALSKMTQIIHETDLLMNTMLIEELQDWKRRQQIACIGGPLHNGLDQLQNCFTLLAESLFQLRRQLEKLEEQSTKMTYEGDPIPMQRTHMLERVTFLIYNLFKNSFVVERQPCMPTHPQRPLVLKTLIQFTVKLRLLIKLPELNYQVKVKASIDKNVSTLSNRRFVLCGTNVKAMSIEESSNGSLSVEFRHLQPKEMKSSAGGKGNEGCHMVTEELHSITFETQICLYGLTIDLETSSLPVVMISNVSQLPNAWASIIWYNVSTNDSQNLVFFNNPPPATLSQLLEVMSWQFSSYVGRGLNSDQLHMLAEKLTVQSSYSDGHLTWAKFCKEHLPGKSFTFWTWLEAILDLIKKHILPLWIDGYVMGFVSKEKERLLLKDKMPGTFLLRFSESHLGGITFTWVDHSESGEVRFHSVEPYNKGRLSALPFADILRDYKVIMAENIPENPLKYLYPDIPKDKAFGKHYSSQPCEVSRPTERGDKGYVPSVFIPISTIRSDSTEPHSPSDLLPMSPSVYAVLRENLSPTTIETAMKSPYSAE
T2 sequence (Q96SW2 whole entry, looked up): as the sequence (Q96SW2 whole entry partner) above

[14] = as §3, with “tumor tissue” for “plasma”; assay type: ADME, organism-based; details: in vivo; how it was run: as §4
[15] = Drug metabolism buffer pH 8 assessed as conversion to 5-amino-4-(4-(8-((5S,8S,10aR)-8-((S)-5-amino-1-(benzhydrylamino)-1,5-dioxopentan-2-ylcarbamoyl)-6-oxo-5-(5-(phosphonocarbonyl)-1H-indole-2-carboxamido)octahydropyrrolo[1,2-a][1,5]diazocin-3(4H)-yl)-8-oxooct-1-ynyl)-1-oxoisoindolin-2-yl)-5-oxopentanoic acid measured upto 100 hrs by LC/MS/MS analysis; details: time hrs <=100
How it was run: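 Parent compound incubated in buffer at pH 4 or pH 8, at room temperature or 37 °C. Percentages of the parent, the hydrolysis product and the glutarimide ring-opened product followed over time, up to 96 h.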

[16] = molecular target: Protein cereblon/Signal transducer and activator of transcription 2 (Homo sapiens) (UniProt Q96SW2+P52630); experiment: Protac activity at CRBN/STAT2 in human SUP-M2 cells […] at 0.25 to 100 uM incubated for 4 hrs by Western blot analysis; assay type: cell-based; details: SUPM2, dose lower 0.25 µM
Protein cereblon/Signal transducer and activator of transcription 2 (Homo sapiens), sequence (P52630 whole entry, looked up): as the sequence (P52630 whole entry, the tested form may be a part) above
Protein cereblon/Signal transducer and activator of transcription 2 (Homo sapiens), sequence (Q96SW2 whole entry, looked up): as the sequence (Q96SW2 whole entry partner) above

[17] = molecular target: T2, Protein cereblon/Signal transducer and activator of transcription 4 (Homo sapiens); experiment: Protac activity at CRBN/STAT4 in human MOLM16 cells assessed as STAT4 degradation at 0.25 to 100 uM incubated for 4 hrs by Western blot analysis; assay type: cell-based; details: dose 0.25-100 µM; how it was run: as §2
[18] = molecular target: T1, Protein cereblon/Signal transducer and activator of transcription 1-alpha/beta (Homo sapiens); experiment: Protac activity at CRBN/STAT1 in human SUP-M2 cells […] at 0.25 to 100 uM incubated for 4 hrs by Western blot analysis; assay type: cell-based; details: SUPM2, dose lower 0.25 µM

| Compound | Activity [1] | Activity [2] [%] | Activity (Mus musculus [3]) | Activity [4] | Activity (Mus musculus [5]) | pKd [6] | Activity [7] | t1/2 [8] [h] | Drug uptake [9] [ng/mL] | Activity [10] | Activity [11] | Drug metabolism [12] [%] | Activity [13] | Drug uptake [14] [ng/g] | Drug metabolism [15] | Activity [16] | Activity [17] | Activity [18] |
| --- | --- | --- | --- | --- | --- | --- | --- | --- | --- | --- | --- | --- | --- | --- | --- | --- | --- | --- |
| NC(=O)CC[C@H](NC(=O)[C@@H]1CC[C@@H]2CCN(C(=O)CCCCCC#Cc3cccc4c3CN(C3CCC(=O)NC3=O)C4=O)C[C@H](NC(=O)c3cc4cc(C(=O)P(=O)(O)O)ccc4[nH]3)C(=O)N21)C(=O)NC(c1ccccc1)c1ccccc1 (stereo partly drawn) | Non-Toxic | 87 | inactive | Non-Toxic | Active | < 8.00 | – | – | – | – | – | – | – | – | – | – | – | – |
| NC(=O)CC[C@H](NC(=O)[C@@H]1CC[C@@H]2CCN(C(=O)CCCCCC#Cc3cccc4c3CN(C3CCC(=O)NC3=O)C4=O)C[C@H](NC(=O)c3cc4cc(C(F)(F)P(=O)(O)O)ccc4[nH]3)C(=O)N21)C(=O)NC(c1ccccc1)c1ccccc1 (stereo partly drawn) | – | – | – | – | – | – | inactive | 4 | 48476 | inactive | inactive | 50 | inactive | 6350 | Metabolite detected | inactive | inactive | inactive |
